Results: ChEMBL document CHEMBL1129988, “4-substituted cubylcarbinylamines: a new class of mechanism-based monoamine oxidase B inactivators” (J Med Chem, 1997)

Key:
[1] = target: T1, Amine oxidase [flavin-containing] B (Bos taurus, UniProt P56560); assay: K inact/KI against Monoamine oxidase B
T1 sequence (P56560 whole entry): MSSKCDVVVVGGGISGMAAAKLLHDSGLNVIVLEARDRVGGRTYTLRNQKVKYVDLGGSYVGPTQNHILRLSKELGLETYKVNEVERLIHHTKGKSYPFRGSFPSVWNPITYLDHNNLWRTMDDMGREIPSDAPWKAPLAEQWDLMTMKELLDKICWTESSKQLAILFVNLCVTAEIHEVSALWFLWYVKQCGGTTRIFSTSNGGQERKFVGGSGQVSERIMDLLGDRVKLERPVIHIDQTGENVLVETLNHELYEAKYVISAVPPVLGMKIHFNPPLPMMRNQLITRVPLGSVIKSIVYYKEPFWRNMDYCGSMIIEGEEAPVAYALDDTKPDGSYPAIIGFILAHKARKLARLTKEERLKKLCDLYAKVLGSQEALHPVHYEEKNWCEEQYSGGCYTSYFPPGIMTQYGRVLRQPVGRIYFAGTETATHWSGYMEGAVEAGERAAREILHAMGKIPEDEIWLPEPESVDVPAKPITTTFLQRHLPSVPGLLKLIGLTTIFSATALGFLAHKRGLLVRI
In short: (§1)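 MAO B (20 μL of 2.6 mg/mL) was added to the amine hydrochloride at various concentrations, in 100 mM Tris pH 9.0 with 4% v/v DMSO. The mixture was incubated at 25 °C. At intervals an aliquot was diluted 1:50 into 1.0 mM benzylamine in the same buffer, and activity was read as the change in absorbance at 250 nm. Activity is expressed relative to a no-inactivator DMSO control. K_I and k_inact were derived by the Kitz–Wilson method.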

[2] = target: T1, Amine oxidase [flavin-containing] B; assay: Inactivation constant was determined against mitochondrial Monoamine oxidase B; in short: as §1
[3] = target: T1, Amine oxidase [flavin-containing] B; assay: Inhibition constant was evaluated against mitochondrial Monoamine oxidase B; in short: as §1

| SMILES | kinact/KI [1] | kinact [2] | Ki [3] |
| --- | --- | --- | --- |
| NCC12C3C4C1C1C2C3C41c1ccccc1 (centres undefined) | 105 M⁻¹ s⁻¹ | 0.0125 s⁻¹ | 120 µM |
| NCC12C3C4C1C1C2C3C41C1CC1 (centres undefined) | 18.3 M⁻¹ s⁻¹ | 0.00467 s⁻¹ | 260 µM |
| NCC12C3C4C5C3C1C5C42 (centres undefined) | 3.17 M⁻¹ s⁻¹ | 0.00055 s⁻¹ | 170 µM |
